Results reported in the EternaBench riboswitch data.

System: MS2 coat protein
Assay: apparent Kd, MS2 coat protein; higher = weaker binding; RNA-MaP array; FMN 200 µM where present
Procedure, shortened: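 SNAP-549-labelled MS2 coat protein, doubled from 0.7 or 1.5 nM to 3 µM, was titrated over designs transcribed by stalled E. coli RNA polymerase on Illumina sequencing-chip clusters. Titrations were run without and then with constant ligand in 100 mM Tris-HCl pH 7.5, 80 mM KCl, 4 mM MgCl2, BSA, DTT, yeast tRNA and Tween-20. The apparent Kd is the median of filtered per-cluster fits to green signal normalised to red-channel RNA signal and control-cluster median Fmax.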

[1] = designed as: OFF switch for flavin mononucleotide, no ligand
[2] = ligand present: flavin mononucleotide, designed as: OFF switch for flavin mononucleotide
[3] = ligand present: flavin mononucleotide, designed as: ON switch for flavin mononucleotide
[4] = designed as: ON switch for flavin mononucleotide, no ligand

Sequence	apparent Kd [1]	apparent Kd [2]	apparent Kd [3]	apparent Kd [4]
AGCGGCGCGGGCCACCGCAAAACCAGAAGGACAUGAGGAUCACCCAUGUAACAAAACAGGGCGGUGUAGGAUAUGGCAGACCCA	10.3 nM	11.8 nM	–	–
UUAACAUGAGGAUCACCCAUGUAAAGAACGGUUAAUUAAAGUGAGGAUAUACAAAAUUUUAUAUUGUAGAAGGCACUGGGUACA	–	–	22.9 nM	–
GCGAUUUUGUAAGGAUAUACACGAGUUUCAAGUGUAGAAGGUACUUACAUGAGGAUCACCCAUGUAUACUUGGAUAAUAGUCGU	–	–	23.5 nM	29.2 nM
UGUAUGGACAGAGGAUAUACAGAUAGGAUCUACUAUCAAACAAUCCUGACAUGAGGAUCACCCAUGUAGAAGGCUGUCCAUACU	23.8 nM	91.4 nM	–	–
UGCAGGUGAGGAUAUGCGGGCGAUUAAACAUAUAAAUGCAAGCAGAAGGCACAUGAGGAUCACCCAUGUAGUCC	26 nM	36.1 nM	–	–
AAUAGGCGAGGAUAUACAUGAGGAUCACCCAUGUAAGUAAGCCUGGCUGAAACUGAAUGUAGAAGGCGCAAUAA	17.6 nM	58.5 nM	–	–
CGAUAUUAUAGAGGAUAUGUUUAACAUGAGGAUCACCCAUGUGAGGUGGAAUUAAUGUAUAACUUACAGAAGGCUAUACAAUCG	417 nM	500 nM	–	–
CCUCUACAUGAGGAUCACCCAUGUGAGGAUAUCUCGGAGCAGCCACUUAAGGCGCUCCAGAGAAGGCACGUGUA	19.6 nM	28.8 nM	–	–
UGGUACAUGAGGAUCACCCAUGUAAGAGCCCUCAUGCGAUGUAGAAGGAUAAUGCGAGUAGUGCUAUAGGAUAUACAUGAGUUU	225 nM	207 nM	–	–
GGUACUCAAAGAGUACCAAUACGAACAUGAGGAUCACCCAUGUAGGAUAUGCUACUCAAAGAGUAGCAGAAGGAUAUGAUCCAU	77.2 nM	105 nM	–	–
AAAAGACAUGAGGAUCACCCAUGUAAAAACAUAGGAGGAUAUGUUUGGAAACUAGACUGAACAGAAGGCCUUUGUC	–	–	17 nM	22.9 nM
AGGAGACAUGAGGAUCACCCAUGUGAGAAGAGGCGAGGAUAUCGAAAAAAAAAAAAAAAACGAGAAGGCGCGAGAA	–	–	39.3 nM	71 nM
CUUUAGUGAGGAUAUGUGGCUUCGAUCGUGAGAUCGAGGCUACAGAAGGCACAUGAGGAUCACCCAUGUUCCUU	14.5 nM	32.9 nM	–	–
UCAUAUUUACAAGGAUAUCAAUUGAAUAAACAUCGGACAUGAGGAUCACCCAUGUGAAAGUAUGGUGAGAAGGUGUAUUGUCGG	–	–	154 nM	217 nM
AAUAGUGGCGUAGGAUAUCUGCGUACAUGAGGAUCACCCAUGUCUCCCAACUGCUGAGCUGGGACAGAGAAGGGCGACCGCAUA	–	–	85.4 nM	225 nM
GCCUCACAUGAGGAUCACCCAUGUCAGGAUAUACCCAUCCGGCGCAAUUGCAGCCGUAGUAGAAGGGACAUGCA	21.2 nM	45.8 nM	–	–
GUGACGAAUGUAGGAUAUGCUGAGGAAUACUCAGCAGAAGGACAUGAGGAUCACCCAUGUCAUCCUAAUAAUAAAUAACGUCAC	12.3 nM	17.4 nM	–	–
CAUUUACAGGGAGGAUAUACAUGAGGAUCACCCAUGUCAUCAUAUGAUAUUUCUUUUGUAUGAGUGUAGAAGGCCCAACUACCA	19.2 nM	18.4 nM	–	–
GGAUAGGACAGAGGAUAUACCGAUAGGAUCUACUAUCGAAUAAUCCUCACAUGAGGAUCACCCAUGUAGAAGGCUGUCCUAUCG	21.3 nM	143 nM	–	–
GAGGAGCAAGGAUAUACGAGGAUAUGGUAGUUUGUAGAGUGACAUGAGGAUCACCCAUGUAGAAGGUGCGAGGG	64.2 nM	52.9 nM	–	–
AAAAAACAUGAGGAUCACCCAUGUCGAAAGACAUGAGGAUAUGUACAGACUUCGGUCUGUACAGAAGGCAUGUCUU	–	–	15.2 nM	37.3 nM
UAUUAGAUCCGAGGAUAUCCUUAUUAGAAACAUGAGGAUCACCCAUGUAAAGGGAAUUAUUUGUAGGAGAAGGCGGAUUUAGUU	–	–	52.9 nM	67.5 nM
UUGAUUAUACAAGGAUAUCUAUUGUAAUUUCGUCUUACAUGAGGAUCACCCAUGUUAAUAUUUUUAGAGAAGGUGUAUUUUCAG	–	–	25.9 nM	39.9 nM
